Results taken from ChEMBL document CHEMBL1156136, “Hypoxia-activated prodrugs: substituent effects on the properties of nitro seco-1,2,9,9a-tetrahydrocyclopropa[c]benz[e]indol-4-one (nitroCBI) prodrugs of DNA minor groove alkylating agents” (J Med Chem, 2009).
The source made the active and inactive calls. No cut-off for these calls is given here.

Legend:
HT-29 [1] = test: Cytotoxicity against human HT-29 cells assessed as cell kill in hypoxic condition by clonogenic assay; assay type: functional
How it was run: (§1)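 Clonogenic assay on single-cell suspensions from dissociated HT29 spheroids, about 1 × 10⁶ cells/mL. Drug exposure 4 h at 37 °C under 5% CO2 in O2 or in N2. Colonies grown 14 days, methylene blue stained, >50 cells counted. Surviving fraction = PE(treated)/PE(control); C10 is the concentration giving 10% survival, from the fitted curve.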

HT-29 [2] = test: Hypoxic cytotoxicity ratio, IC50 for human HT-29 cells in oxic condition to IC50 for human HT-29 cells in hypoxic condition by clonogenic assay; assay type: functional
Mus musculus = test: Toxicity in mouse at 100 umol/kg, ip; assay type: organism-based; settings: in vivo
SiHa [3] = test: Antitumor activity against human SiHa tumor bearing mouse assessed as log reduction of cell kill at 42 umol/kg, iv irradiated 5 mins before 15 Gy dose by cologenic assay; assay type: functional
How it was run: (§2)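 SiHa xenografts grown subcutaneously (10⁷ cultured cells) in female homozygous nude CD1-Foxn1nu/nu mice, randomised at mean tumour diameter 8-10 mm. Single iv tail-vein dose, 42 μmol/kg, in 5% DMSO/20% PEG-400/75% lactate buffer pH 4.0. Given alone or 5 min after 15 Gy irradiation. Tumours excised 18 h later, enzymatically dissociated, clonogenic survivors per gram counted. Groups of 3-5 mice; ANOVA with Holm-Sidak on log data.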

SiHa [4] = test: Antitumor activity against human SiHa tumor bearing mouse assessed as cell kill at 42 umol/kg, iv; assay type: functional; how it was run: as §2
SK-OV-3 [5] = test: Cytotoxicity against human SKOV3 cells in oxic condition after 4 hrs by sulforhodamine B assay; assay type: functional, cell-based; settings: SK-OV-3, 4 h
How it was run: (§3)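 Log-phase monolayers exposed to drug for 4 h under aerobic (20% O2) or anoxic (<20 ppm O2) conditions, then sulforhodamine B staining 5 days later. IC50 interpolated as concentration lowering cell density to 50% of same-plate controls. HCR = IC50(oxic)/IC50(hypoxic), mean of intraexperiment ratios. A549 P450R line is a stable transfectant with 9-fold higher cytochrome c reduction rate than parent.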

SK-OV-3 [6] = test: Cytotoxicity against human SKOV3 cells in hypoxic condition after 4 hrs by sulforhodamine B assay; assay type: functional, cell-based; settings: SK-OV-3, 4 h; how it was run: as §3
SK-OV-3 [7] = test: Hypoxic cytotoxicity ratio, IC50 for human SKOV3 cells in oxic condition to IC50 for human SKOV3 cells in hypoxic condition; assay type: functional; how it was run: as §3
HT-29 [8] = test: Cytotoxicity against human HT-29 cells in oxic condition after 4 hrs by sulforhodamine B assay; assay type: functional, cell-based; settings: HT-29, 4 h; how it was run: as §3
HT-29 [9] = test: Cytotoxicity against human HT-29 cells in hypoxic condition after 4 hrs by sulforhodamine B assay; assay type: functional, cell-based; settings: HT-29, 4 h; how it was run: as §3
HT-29 [10] = test: Hypoxic cytotoxicity ratio, IC50 for human HT-29 cells in oxic condition to IC50 for human HT-29 cells in hypoxic condition; assay type: functional; how it was run: as §3
HCT-116 [11] = test: Cytotoxicity against human HCT116 cells in oxic condition after 4 hrs by sulforhodamine B assay; assay type: functional, cell-based; settings: HCT-116, 4 h; how it was run: as §3
HCT-116 [12] = test: Cytotoxicity against human HCT116 cells in hypoxic condition after 4 hrs by sulforhodamine B assay; assay type: functional, cell-based; settings: HCT-116, 4 h; how it was run: as §3
HCT-116 [13] = test: Hypoxic cytotoxicity ratio, IC50 for human HCT116 cells in oxic condition to IC50 for human HCT116 cells in hypoxic condition; assay type: functional; how it was run: as §3
C-33-A [14] = test: Cytotoxicity against human C33A cells in oxic condition after 4 hrs by sulforhodamine B assay; assay type: functional, cell-based; how it was run: as §3
C-33-A [15] = test: Cytotoxicity against human C33A cells in hypoxic condition after 4 hrs by sulforhodamine B assay; assay type: functional, cell-based; how it was run: as §3
C-33-A [16] = test: Hypoxic cytotoxicity ratio, IC50 for human C33A cells in oxic condition to IC50 for human C33A cells in hypoxic condition; assay type: functional; how it was run: as §3
SiHa [17] = test: Cytotoxicity against human SiHa cells in oxic condition after 4 hrs by sulforhodamine B assay; assay type: functional, cell-based; how it was run: as §3
SiHa [18] = test: Cytotoxicity against human SiHa cells in hypoxic condition after 4 hrs by sulforhodamine B assay; assay type: functional, cell-based; how it was run: as §3
SiHa [19] = test: Hypoxic cytotoxicity ratio, IC50 for human SiHa cells in oxic condition to IC50 for human SiHa cells in hypoxic condition; assay type: functional; how it was run: as §3
A549 [20] = test: Cytotoxicity against human A549 cells in oxic condition after 4 hrs by sulforhodamine B assay; assay type: functional, cell-based; settings: A549, 4 h; how it was run: as §3
A549 [21] = test: Cytotoxicity against human A549 cells in hypoxic condition after 4 hrs by sulforhodamine B assay; assay type: functional, cell-based; settings: A549, 4 h; how it was run: as §3
A549 [22] = test: Hypoxic cytotoxicity ratio, IC50 for human A549 cells in oxic condition to IC50 for human A549 cells in hypoxic condition; assay type: functional; how it was run: as §3
A549 [23] = test: Cytotoxicity against human A549 cells overexpressing human NADPH/cytochrome P450 oxidoreductase in oxic condition after 4 hrs by sulforhodamine B assay; assay type: functional, cell-based; settings: A549, 4 h; how it was run: as §3
A549 [24] = test: Cytotoxicity against human A549 cells overexpressing human NADPH/cytochrome P450 oxidoreductase in hypoxic condition after 4 hrs by sulforhodamine B assay; assay type: functional, cell-based; settings: A549, 4 h; how it was run: as §3
A549 [25] = test: Hypoxic cytotoxicity ratio, IC50 for oxic condition to IC50 for hypoxic condition in human A549 cells overexpressing human NADPH/cytochrome P450 oxidoreductase; assay type: functional; how it was run: as §3
[26] = Cytotoxicity against human H1299 cells in oxic condition after 4 hrs by sulforhodamine B assay; assay type: functional, cell-based; settings: NCI-H1299, 4 h; how it was run: as §3
[27] = Cytotoxicity against human H1299 cells in hypoxic condition after 4 hrs by sulforhodamine B assay; assay type: functional, cell-based; settings: NCI-H1299, 4 h; how it was run: as §3
[28] = Hypoxic cytotoxicity ratio, IC50 for human H1299 cells in oxic condition to IC50 for human H1299 cells in hypoxic condition; assay type: functional, NCI-H1299; how it was run: as §3
NCI-H460 [29] = test: Cytotoxicity against human H460 cells in oxic condition after 4 hrs by sulforhodamine B assay; assay type: functional, cell-based; settings: NCI-H460, 4 h; how it was run: as §3
NCI-H460 [30] = test: Cytotoxicity against human H460 cells in hypoxic condition after 4 hrs by sulforhodamine B assay; assay type: functional, cell-based; settings: NCI-H460, 4 h; how it was run: as §3
NCI-H460 [31] = test: Hypoxic cytotoxicity ratio, IC50 for human H460 cells in oxic condition to IC50 for human H460 cells in hypoxic condition; assay type: functional; how it was run: as §3
PC-3 [32] = test: Cytotoxicity against human PC3 cells in oxic condition after 4 hrs by sulforhodamine B assay; assay type: functional, cell-based; settings: PC-3, 4 h; how it was run: as §3
PC-3 [33] = test: Cytotoxicity against human PC3 cells in hypoxic condition after 4 hrs by sulforhodamine B assay; assay type: functional, cell-based; settings: PC-3, 4 h; how it was run: as §3
PC-3 [34] = test: Hypoxic cytotoxicity ratio, IC50 for human PC3 cells in oxic condition to IC50 for human PC3 cells in hypoxic condition; assay type: functional; how it was run: as §3
A-375 [35] = test: Cytotoxicity against human A375 cells in oxic condition after 4 hrs by sulforhodamine B assay; assay type: functional, cell-based; settings: A-375, 4 h; how it was run: as §3
A-375 [36] = test: Cytotoxicity against human A375 cells in hypoxic condition after 4 hrs by sulforhodamine B assay; assay type: functional, cell-based; settings: A-375, 4 h; how it was run: as §3
A-375 [37] = test: Hypoxic cytotoxicity ratio, IC50 for human A375 cells in oxic condition to IC50 for human A375 cells in hypoxic condition; assay type: functional; how it was run: as §3
HT-29 [38] = test: Cytotoxicity against human HT-29 cells assessed as surviving fraction in oxic condition at 30 uM by clonogenic assay; assay type: functional; how it was run: as §1

With `CN(C)CCOc1ccc2[nH]c(C(=O)N3CC(CCl)c4c3cc([N+](=O)[O-])c3cc(S(N)(=O)=O)ccc43)cc2c1` (centres undefined) the C10 (HT-29 [1]) was 0.4 µM, the “Ratio IC50” value (HT-29 [2]) was 125 and the Activity (Mus musculus) was “Non-toxic”. For the same molecule, the Activity (SiHa [3]) was 2.7, the Activity (SiHa [4]) was “inactive” and the IC50 (SK-OV-3 [5]) was 6900 nM. The IC50 (SK-OV-3 [6]) was 0.028 nM, the “Ratio IC50” value (SK-OV-3 [7]) was 275 and the IC50 (HT-29 [8]) was 4600 nM. For the same molecule, the IC50 (HT-29 [9]) was 0.018 nM, the “Ratio IC50” value (HT-29 [10]) was 330 and the IC50 (HCT-116 [11]) was 1700 nM. The IC50 (HCT-116 [12]) was 15 nM, the “Ratio IC50” value (HCT-116 [13]) was 110 and the IC50 (C-33-A [14]) was 500 nM. For the same molecule, the IC50 (C-33-A [15]) was 3 nM, the “Ratio IC50” value (C-33-A [16]) was 240 and the IC50 (SiHa [17]) was 1700 nM. The IC50 (SiHa [18]) was 34 nM, the “Ratio IC50” value (SiHa [19]) was 71 and the IC50 (A549 [20]) was 950 nM. For the same molecule, the IC50 (A549 [21]) was 35 nM, the “Ratio IC50” value (A549 [22]) was 30 and the IC50 (A549 [23]) was 860 nM. For the same molecule, the IC50 (A549 [24]) was 6 nM, the “Ratio IC50” value (A549 [25]) was 140 and the IC50 [26] was 6300 nM. The IC50 [27] was 110 nM, the “Ratio IC50” value [28] was 180 and the IC50 (NCI-H460 [29]) was 3800 nM. The IC50 (NCI-H460 [30]) was 110 nM, the “Ratio IC50” value (NCI-H460 [31]) was 36 and the IC50 (PC-3 [32]) was 2900 nM. For the same molecule, the IC50 (PC-3 [33]) was 37 nM, the “Ratio IC50” value (PC-3 [34]) was 180 and the IC50 (A-375 [35]) was 2900 nM. The IC50 (A-375 [36]) was 150 nM, the “Ratio IC50” value (A-375 [37]) was 19 and the Activity (HT-29 [38]) was >10%.
